Results as given in ChEMBL document CHEMBL3997774, “Identification of Picrasidine C as a Subtype-Selective PPARα Agonist” (J Nat Prod, 2016).
The source made the active and inactive calls. No cut-off for these calls is given here.

Assays:
Assay type in all cases: cell-based
[1] = biological target: T1, Peroxisome proliferator-activated receptor alpha (Homo sapiens) (UniProt Q07869); assay: Agonist activity at GAL4-DBD fused human PPARalpha-LBD (159 to 468 residues) expressed in human HepG2 cells at 10 uM after 24 hrs by dual luciferase reporter gene based mammalian one hybrid assay relative to control
T1 sequence (whole entry): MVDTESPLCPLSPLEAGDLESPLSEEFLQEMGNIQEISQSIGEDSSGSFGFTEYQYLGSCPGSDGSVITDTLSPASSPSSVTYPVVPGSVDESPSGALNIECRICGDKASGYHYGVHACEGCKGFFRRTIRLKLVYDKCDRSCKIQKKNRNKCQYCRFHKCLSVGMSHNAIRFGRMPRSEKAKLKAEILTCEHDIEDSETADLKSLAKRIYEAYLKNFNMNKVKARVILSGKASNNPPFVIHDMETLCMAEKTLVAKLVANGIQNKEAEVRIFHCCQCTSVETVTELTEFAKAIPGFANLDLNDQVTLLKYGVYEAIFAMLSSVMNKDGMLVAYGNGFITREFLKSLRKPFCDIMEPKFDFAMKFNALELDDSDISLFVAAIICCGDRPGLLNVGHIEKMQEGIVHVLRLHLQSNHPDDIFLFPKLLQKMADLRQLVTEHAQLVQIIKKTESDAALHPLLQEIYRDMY
Method in brief: (§1)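 HepG2 cells (DMEM, 10% FBS) transfected with GAL4-DBD/human PPAR-LBD expression vector (0.05 μg), GALRE-luc reporter (0.1 μg) and pGL4.74 Renilla (0.01 μg). After overnight incubation, 0.1–20 μM compound or 0.1% DMSO for 24 h. Dual-luciferase readout, firefly normalized to Renilla. Fold activation over solvent, four independent transfections (mean ± SD, n = 4).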

[2] = biological target: T1, Peroxisome proliferator-activated receptor alpha (Homo sapiens); assay: Agonist activity at GAL4-DBD fused human PPARalpha-LBD (159 to 468 residues) expressed in human HepG2 cells after 24 hrs by dual luciferase reporter gene based mammalian one hybrid assay relative to control; method in brief: as §1
[3] = biological target: T2, Peroxisome proliferator-activated receptor delta (Homo sapiens, UniProt Q03181); assay: Agonist activity at GAL4-DBD fused human PPARbeta/delta-LBD (136 to 441 residues) expressed in human HepG2 cells at 0.1 to 20 uM after 24 hrs by luciferase reporter gene based mammalian one hybrid assay relative to control; method in brief: as §1
T2 sequence (Q03181 whole entry): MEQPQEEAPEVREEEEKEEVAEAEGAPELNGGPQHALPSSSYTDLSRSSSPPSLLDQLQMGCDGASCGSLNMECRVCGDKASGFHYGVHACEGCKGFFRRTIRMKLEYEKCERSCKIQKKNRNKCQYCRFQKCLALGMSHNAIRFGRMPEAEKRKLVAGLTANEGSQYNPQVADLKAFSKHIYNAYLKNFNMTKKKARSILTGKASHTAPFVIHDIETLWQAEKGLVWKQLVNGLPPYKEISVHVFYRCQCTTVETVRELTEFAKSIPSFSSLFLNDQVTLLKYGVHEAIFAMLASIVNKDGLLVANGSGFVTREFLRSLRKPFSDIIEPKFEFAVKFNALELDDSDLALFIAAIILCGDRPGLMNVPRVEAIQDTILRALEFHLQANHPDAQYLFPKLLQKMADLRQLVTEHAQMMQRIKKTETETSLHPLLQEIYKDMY

[4] = biological target: T3, Peroxisome proliferator-activated receptor gamma (Homo sapiens, UniProt P37231); assay: Agonist activity at GAL4-DBD fused human PPARgamma-LBD (157 to 475 residues) expressed in human HepG2 cells at 0.1 to 20 uM after 24 hrs by luciferase reporter gene based mammalian one hybrid assay relative to control; method in brief: as §1
T3 sequence (P37231 whole entry): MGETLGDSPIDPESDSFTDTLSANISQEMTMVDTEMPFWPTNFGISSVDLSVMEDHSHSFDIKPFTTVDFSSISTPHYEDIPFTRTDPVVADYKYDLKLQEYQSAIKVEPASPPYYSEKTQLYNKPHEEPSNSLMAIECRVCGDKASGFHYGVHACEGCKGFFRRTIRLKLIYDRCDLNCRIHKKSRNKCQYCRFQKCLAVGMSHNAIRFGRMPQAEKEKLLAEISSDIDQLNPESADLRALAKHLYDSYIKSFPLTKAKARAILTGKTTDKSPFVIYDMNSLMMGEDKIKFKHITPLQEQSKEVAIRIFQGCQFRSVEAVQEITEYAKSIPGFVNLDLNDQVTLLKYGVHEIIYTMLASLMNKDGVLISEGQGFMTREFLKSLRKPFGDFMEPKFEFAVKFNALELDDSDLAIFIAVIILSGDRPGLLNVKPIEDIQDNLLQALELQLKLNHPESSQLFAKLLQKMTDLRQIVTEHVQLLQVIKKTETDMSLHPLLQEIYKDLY

[5] = biological target: T4, Peroxisome proliferator-activated receptor delta (Homo sapiens) (UniProt Q03181); assay: Antagonist activity at GAL4-DBD fused human PPARbeta/delta-LBD (136 to 441 residues) expressed in human HepG2 cells assessed as inhibition of GW0742-induced receptor activation at 10 uM by luciferase reporter gene based mammalian one hybrid assay
T4 sequence (whole entry): T2 sequence (Q03181 whole entry)
Method in brief: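 HepG2 cells transfected with GAL4/PPARβ/δ-LBD vector (0.05 μg), GALRE-luc (0.1 μg) and pGL4.74 (0.01 μg). Treated 24 h with 10 μM compound, 10 μM GW0742, or both together, vs 0.1% DMSO. Dual-luciferase, Renilla-normalized. Fold over solvent, four transfections (mean ± SD, n = 4).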

[6] = biological target: T1, Peroxisome proliferator-activated receptor alpha (Homo sapiens); assay: Agonist activity at full length human N-terminal Myc-tagged PPARalpha expressed in human HepG2 cells coexpressing RXRalpha assessed as transcriptional activation of PPRE at 10 uM incubated for 24 hrs by dual luciferase reporter gene assay
Method in brief: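 HepG2 cells co-transfected with PPRE-luc reporter (0.1 μg), PPARα and RXRα expression vectors (0.05 μg each) and pGL4.74 (0.01 μg). Treated 24 h with test compound or 0.1% DMSO. Dual-luciferase readout, firefly/Renilla. Fold activation over solvent, four independent transfections (mean ± SD, n = 4).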

[7] = biological target: T1, Peroxisome proliferator-activated receptor alpha (Homo sapiens); assay: Agonist activity at PPARalpha in human THP1 cells assessed as induction of CPT-1 mRNA expression after 24 hrs by RT-qPCR analysis
Method in brief: (§2)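 THP-1 cells (RPMI-1640, 10% FBS) differentiated with 200 nM PMA for 48 h, then treated 24 h with compound (1, 10, 20 μM; reference 50 μM) or 0.1% DMSO. Total RNA extracted, reverse transcribed. SYBR qPCR, 40 cycles (98 °C 5 s, 55 °C 20 s, 72 °C 30 s). Normalized to β-actin mRNA. Fold over solvent, n = 4 (mean ± SD).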

[8] = biological target: T1, Peroxisome proliferator-activated receptor alpha (Homo sapiens); assay: Agonist activity at PPARalpha in human THP1 cells assessed as induction of PDK4 mRNA expression after 24 hrs by RT-qPCR analysis; method in brief: as §2
[9] = biological target: T1, Peroxisome proliferator-activated receptor alpha (Homo sapiens); assay: Agonist activity at PPARalpha in human THP1 cells assessed as induction of ABCA1 mRNA expression after 24 hrs by RT-qPCR analysis; method in brief: as §2
[10] = biological target: T1, Peroxisome proliferator-activated receptor alpha (Homo sapiens); assay: Agonist activity at PPARalpha in human THP1 cells assessed as induction of PDK4 mRNA expression at 20 uM in presence of MK-886 after 24 hrs by RT-qPCR analysis
Method in brief: (§3)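 PMA-differentiated THP-1 cells (200 nM, 48 h) pretreated 1 h with MK-886 (200 μM), then given compound or 0.1% DMSO for 24 h. Target mRNA measured by SYBR RT-qPCR and normalized to β-actin. Fold induction over solvent, four experiments (mean ± SD, n = 4).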

[11] = biological target: T1, Peroxisome proliferator-activated receptor alpha (Homo sapiens); assay: Agonist activity at PPARalpha in human THP1 cells assessed as induction of CPT-1 mRNA expression at 20 uM in presence of MK-886 after 24 hrs by RT-qPCR analysis; method in brief: as §3
[12] = biological target: T1, Peroxisome proliferator-activated receptor alpha (Homo sapiens); assay: Agonist activity at PPARalpha in human THP1 cells assessed as induction of ABCA1 mRNA expression at 20 uM in presence of MK-886 after 24 hrs by RT-qPCR analysis; method in brief: as §3
[13] = biological target: T1, Peroxisome proliferator-activated receptor alpha (Homo sapiens); assay: Agonist activity at PPARalpha in human THP1 cells assessed as induction of PPARalpha mRNA expression after 24 hrs by RT-qPCR analysis; method in brief: as §2
[14] = biological target: T1, Peroxisome proliferator-activated receptor alpha (Homo sapiens); assay: Agonist activity at PPARalpha in human THP1 cells assessed as induction of PPARalpha mRNA expression at 20 uM in presence of MK-886 after 24 hrs by RT-qPCR analysis; method in brief: as §3
HepG2 = assay: Cytotoxicity against human HepG2 cells assessed as reduction in cell viability at 10 uM after 24 hrs by MTS assay; details: hepg2, 24 h
THP-1 = assay: Cytotoxicity against PMA-differentiated human THP1 cells assessed as reduction in cell viability at 10 uM after 24 hrs by MTS assay; details: thp-1, 24 h

SMILES: Cc1cccc(Nc2cc(Cl)nc(SCC(=O)O)n2)c1C
- Activity [1]: Active

SMILES: COc1cccc2c1[nH]c1c(CCC(OC)C(=O)c3nccc4c3[nH]c3ccccc34)ncc(OC)c12 (configuration not stated) [PICRASIDINE C]
- Activity [2]: Dose-dependent effect
- Activity [1]: Active
- Activity [3]: Not Active
- Activity [4]: Not Active
- inhibition [5]: inactive
- Activity [6]: Active
- Activity [7]: Dose-dependent effect
- Activity [8]: Dose-dependent effect
- Activity [9]: Dose-dependent effect
- Activity [10]: inactive
- Activity [11]: inactive
- Activity [12]: inactive
- Activity [13]: Dose-dependent effect
- Activity [14]: inactive
- Activity (HepG2): Non-Toxic
- Activity (THP-1): Non-Toxic
